Source: ChEMBL document CHEMBL3593166, “Hybrid chemistry. Part 4: Discovery of etravirine-VRX-480773 hybrids as potent HIV-1 non-nucleoside reverse transcriptase inhibitors” (Bioorg Med Chem, 2015)
Active and inactive are the calls of the source. The rule behind the calls is not given here.

Test system: not listed separately
Test: Selectivity index, ratio of CC50 for human MT4 cells to EC50 for HIV1 3B infected in human MT4 cells
Type: toxicity, cell-based
Details: HIV1 3B infected MT4 cells, read-out: Ratio CC50/EC50
In short: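 SI calculated as CC50 in uninfected MT-4 cells divided by EC50 against WT HIV-1 IIIB. Both come from the 4-day MTT assays at 37 °C; infection was at MOI 0.02 with cells at 1 × 10^5 cells/mL.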

`Cc1cc(C#N)cc(C)c1Oc1ccnc(SCC(=O)Nc2ccc(C#N)cc2F)n1` and `Cc1cc(C#N)cc(C)c1Oc1ccnc(SCC(=O)Nc2cccc(F)c2)n1` cannot be ordered by selectivity ratio: > 48 for the first, > 38 for the second.

`Cc1cc(C#N)cc(C)c1Oc1ccnc(SCC(=O)Nc2ccccc2Cl)n1` and `Cc1cc(C#N)cc(C)c1Oc1ccnc(SCC(=O)Nc2ccccc2[N+](=O)[O-])n1` cannot be ordered by selectivity ratio: > 1220 for the first, > 844 for the second.

First: NS(=O)(=O)c1ccc(NC(=O)CSc2nnc(Br)n2-c2ccc(C3CC3)c3ccccc23)c(Cl)c1
Second: Cc1cc(S(N)(=O)=O)ccc1NC(=O)CSc1nccc(Oc2c(C)cc(C#N)cc2C)n1
The selectivity ratio of the first is higher: 41600 for the first, 57 for the second.

`Cc1cc(C#N)cc(C)c1Oc1ccnc(SCC(=O)Nc2ccc(F)cc2)n1` and `Cc1ccc(NC(=O)CSc2nccc(Oc3c(C)cc(C#N)cc3C)n2)cc1` cannot be ordered by selectivity ratio: > 38 for the first, > 61 for the second.

`CC(C)Nc1cccnc1N1CCN(C(=O)c2cc3cc(NS(C)(=O)=O)ccc3[nH]2)CC1` [DELAVIRDINE] and `Cc1cc(C#N)cc(C)c1Oc1ccnc(SCC(=O)Nc2ccc(S(N)(=O)=O)cc2)n1` cannot be ordered by selectivity ratio: > 67 for the first, > 34 for the second.

First: Cc1cc(C#N)cc(C)c1Oc1ccnc(SCC(=O)Nc2ccc(Cl)c(Cl)c2)n1
Second: Cc1cc(C#N)cc(C)c1Oc1ccnc(SCC(=O)Nc2ccc([N+](=O)[O-])cc2)n1
The selectivity ratio of the first is lower: 17 for the first, > 205 for the second.

Test system: Human immunodeficiency virus 1
Test: Antiviral activity against HIV1 3B infected in human MT4 cells assessed as inhibition of virus-induced cytopathicity incubated for 4 days by MTT method
Type: functional, organism-based
Details: Human immunodeficiency virus 1, 3B, MT4, 96 h
In short: (§1)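 Virus stocks titrated in MT-4 cells as CCID50. MT-4 cells at 1 × 10^5 cells/mL infected at MOI 0.02 (HIV-1 IIIB or HIV-2 ROD), then plated immediately over serial compound dilutions (DMSO stocks, 50 mM or higher). After 4 days at 37 °C, viable cells counted by MTT. EC50 from means of at least three separate experiments.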

First: Cc1cc(C#N)cc(C)c1Oc1ccnc(SCC(=O)Nc2ccccc2)n1
Second: Cc1cc(C#N)cc(C)c1Oc1ccnc(SCC(=O)Nc2ccccc2Cl)n1
The EC50 of the first is higher: > 320 µM for the first, 0.24 µM for the second.

`Cc1cc(C#N)cc(C)c1Oc1ccnc(SCC(=O)Nc2ccc(C#N)cc2F)n1` and `Cc1cc(C#N)cc(C)c1Oc1ccnc(SCC(=O)Nc2cccc(F)c2)n1` are within 1.5-fold of each other in EC50: 6 µM for the first, 8.1 µM for the second.

Going from `Cc1cc(C#N)cc(C)c1Oc1ccnc(SCC(=O)Nc2ccccc2[N+](=O)[O-])n1` to `Cc1cc(C#N)cc(C)c1Oc1ccnc(SCC(=O)Nc2ccc([N+](=O)[O-])cc2)n1`, the EC50 rises from 0.34 µM to 1.4 µM (4.1-fold).

First: NS(=O)(=O)c1ccc(NC(=O)CSc2nnc(Br)n2-c2ccc(C3CC3)c3ccccc23)c(Cl)c1
Second: Cc1cc(S(N)(=O)=O)ccc1NC(=O)CSc1nccc(Oc2c(C)cc(C#N)cc2C)n1
The EC50 of the first is 5800-fold lower: 0.00014 µM for the first, 0.81 µM for the second.

First: Cc1cc(C#N)cc(C)c1Oc1ccnc(SCC(=O)Nc2ccc(F)cc2)n1
Second: Cc1ccc(NC(=O)CSc2nccc(Oc3c(C)cc(C#N)cc3C)n2)cc1
The EC50 of the first is 1.6-fold higher: 8 µM for the first, 5.1 µM for the second. The second is the more potent here.

`Cc1cc(C#N)cc(C)c1Oc1ccnc(SCC(=O)Nc2ccc(Cl)c(Cl)c2)n1` and `Cc1cc(C#N)cc(C)c1Oc1ccnc(SCC(=O)Nc2ccc(S(N)(=O)=O)cc2)n1` are within 1.5-fold of each other in EC50: 5.3 µM for the first, 7.9 µM for the second.

Test system: Human immunodeficiency virus 1
Test: Antiviral activity against HIV1 3B infected in human MT4 cells […] at 100 fold antiviral EC50 level added 3 to 5 hrs post infection and measured 31 hrs post infection by p24 enzyme-linked immunosorbent assay
Type: functional, organism-based
Details: not given
In short: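 MT-4 cells infected with WT HIV-1 at m.o.i. 0.5; after 1 h adsorption, seeded at 45,000 cells/well, 37°C. Compounds added at 0, 1, 2, 3, 4, 5, 6, 7, 8, 9, 24 or 25 h post-infection. Reference agents at fixed levels (ETV 0.19 µM); hybrids at 100-fold their MT-4/MTT EC50. Virus production measured by p24 ELISA at 31 h post-infection.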

For `Cc1cc(C#N)cc(C)c1Oc1ccnc(SCC(=O)Nc2ccccc2Cl)n1`, the inhibition was “Active”.
With `Cc1cc(C#N)cc(C)c1Oc1ccnc(SCC(=O)Nc2ccccc2[N+](=O)[O-])n1` the inhibition was “Active”.
For `Cc1cc(S(N)(=O)=O)ccc1NC(=O)CSc1nccc(Oc2c(C)cc(C#N)cc2C)n1`, the inhibition was “Active”.

Test system: Human immunodeficiency virus 2
Test: Antiviral activity against HIV2 ROD infected in human MT4 cells assessed as inhibition of virus-induced cytopathicity incubated for 4 days by MTT method
Type: functional, organism-based
Details: Human immunodeficiency virus 2, ISOLATE ROD, MT4, 96 h
In short: as §1

`Cc1cc(C#N)cc(C)c1Oc1ccnc(SCC(=O)Nc2ccccc2)n1` and `Cc1cc(C#N)cc(C)c1Oc1ccnc(SCC(=O)Nc2ccccc2Cl)n1` cannot be ordered by EC50: > 320 µM for the first, > 294 µM for the second.

`Cc1cc(C#N)cc(C)c1Oc1ccnc(SCC(=O)Nc2ccc(C#N)cc2F)n1` and `Cc1cc(C#N)cc(C)c1Oc1ccnc(SCC(=O)Nc2cccc(F)c2)n1` cannot be ordered by EC50: > 288 µM for the first, > 306 µM for the second.

`Cc1cc(C#N)cc(C)c1Oc1ccnc(SCC(=O)Nc2ccccc2[N+](=O)[O-])n1` and `Cc1cc(C#N)cc(C)c1Oc1ccnc(SCC(=O)Nc2ccc([N+](=O)[O-])cc2)n1` cannot be ordered by EC50: > 287 µM for the first, > 287 µM for the second.

`Cc1cc(C#N)cc(C)c1Oc1ccnc(SCC(=O)Nc2ccc(F)cc2)n1` and `Cc1ccc(NC(=O)CSc2nccc(Oc3c(C)cc(C#N)cc3C)n2)cc1` cannot be ordered by EC50: > 306 µM for the first, > 309 µM for the second.

`Cc1cc(S(N)(=O)=O)ccc1NC(=O)CSc1nccc(Oc2c(C)cc(C#N)cc2C)n1` and `Cc1cc(C#N)cc(C)c1Oc1ccnc(SCC(=O)Nc2ccc(S(N)(=O)=O)cc2)n1` cannot be ordered by EC50: > 46 µM for the first, > 266 µM for the second.

For `Cc1cc(C#N)cc(C)c1Oc1ccnc(SCC(=O)Nc2ccc(Cl)c(Cl)c2)n1`, the EC50 was > 89 µM.

Test system: not listed separately
Test: Cytotoxicity against human MT4 cells assessed as reduction in cell viability incubated for 4 days MTT method
Type: cell-based
Details: not given
In short: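 Uninfected MT-4 cells at 1 × 10^5 cells/mL exposed to serial compound dilutions (DMSO stocks, 50 mM or higher) in parallel with the antiviral test. Viability read by MTT after 4 days at 37 °C. CC50 is the concentration lowering viability by 50%. Values are means of at least three experiments.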

`Cc1cc(C#N)cc(C)c1Oc1ccnc(SCC(=O)Nc2ccccc2)n1` and `Cc1cc(C#N)cc(C)c1Oc1ccnc(SCC(=O)Nc2ccccc2Cl)n1` cannot be ordered by CC50 at 96 h: > 320 µM for the first, > 294 µM for the second.

`Cc1cc(C#N)cc(C)c1Oc1ccnc(SCC(=O)Nc2ccc(C#N)cc2F)n1` and `Cc1cc(C#N)cc(C)c1Oc1ccnc(SCC(=O)Nc2cccc(F)c2)n1` cannot be ordered by CC50 at 96 h: > 288 µM for the first, > 306 µM for the second.

`Cc1cc(C#N)cc(C)c1Oc1ccnc(SCC(=O)Nc2ccccc2[N+](=O)[O-])n1` and `Cc1cc(C#N)cc(C)c1Oc1ccnc(SCC(=O)Nc2ccc([N+](=O)[O-])cc2)n1` cannot be ordered by CC50 at 96 h: > 287 µM for the first, > 287 µM for the second.

Compared with `NS(=O)(=O)c1ccc(NC(=O)CSc2nnc(Br)n2-c2ccc(C3CC3)c3ccccc23)c(Cl)c1`, `Cc1cc(S(N)(=O)=O)ccc1NC(=O)CSc1nccc(Oc2c(C)cc(C#N)cc2C)n1` is 7.9-fold higher in CC50 at 96 h: 5.82 µM for the first, 46 µM for the second.

`Cc1cc(C#N)cc(C)c1Oc1ccnc(SCC(=O)Nc2ccc(F)cc2)n1` and `Cc1ccc(NC(=O)CSc2nccc(Oc3c(C)cc(C#N)cc3C)n2)cc1` cannot be ordered by CC50 at 96 h: > 306 µM for the first, > 309 µM for the second.

`CC(C)Nc1cccnc1N1CCN(C(=O)c2cc3cc(NS(C)(=O)=O)ccc3[nH]2)CC1` [DELAVIRDINE] and `Cc1cc(C#N)cc(C)c1Oc1ccnc(SCC(=O)Nc2ccc(S(N)(=O)=O)cc2)n1` cannot be ordered by CC50 at 96 h: > 44 µM for the first, > 266 µM for the second.

For `Cc1cc(C#N)cc(C)c1Oc1ccnc(SCC(=O)Nc2ccc(Cl)c(Cl)c2)n1`, the CC50 at 96 h was 89 µM.

Test system: Human immunodeficiency virus 1
Test: Antiviral activity against HIV1 RES056 expressing reverse transcriptase K103N + Y181C mutant infected in human MT4 cells assessed as inhibition of virus-induced cytopathicity incubated for 4 days by MTT method
Type: functional, organism-based
Details: Human immunodeficiency virus 1, RES056, MT4, 96 h
In short: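 Serial compound dilutions in MT-4 cells (1 × 10^5 cells/mL) infected at MOI 0.02 with K103N+Y181C double-mutant HIV-1. Cells added to compound right after infection and incubated 4 days at 37 °C. Viable cells counted by MTT and EC50 derived. Cytotoxicity run in parallel on uninfected cells. Values are the mean of at least three experiments.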

`Cc1cc(C#N)cc(C)c1Oc1ccnc(SCC(=O)Nc2ccccc2)n1` and `Cc1cc(C#N)cc(C)c1Oc1ccnc(SCC(=O)Nc2ccccc2Cl)n1` cannot be ordered by EC50: > 320 µM for the first, ≥ 10.9 µM for the second.

`Cc1cc(C#N)cc(C)c1Oc1ccnc(SCC(=O)Nc2ccc(C#N)cc2F)n1` and `Cc1cc(C#N)cc(C)c1Oc1ccnc(SCC(=O)Nc2cccc(F)c2)n1` cannot be ordered by EC50: > 288 µM for the first, > 306 µM for the second.

`Cc1cc(C#N)cc(C)c1Oc1ccnc(SCC(=O)Nc2ccccc2[N+](=O)[O-])n1` and `Cc1cc(C#N)cc(C)c1Oc1ccnc(SCC(=O)Nc2ccc([N+](=O)[O-])cc2)n1` cannot be ordered by EC50: > 287 µM for the first, > 287 µM for the second.

Compared with `NS(=O)(=O)c1ccc(NC(=O)CSc2nnc(Br)n2-c2ccc(C3CC3)c3ccccc23)c(Cl)c1`, `Cc1cc(S(N)(=O)=O)ccc1NC(=O)CSc1nccc(Oc2c(C)cc(C#N)cc2C)n1` is higher in EC50: 0.00023 µM for the first, > 46 µM for the second. The first is the more potent here.

`Cc1cc(C#N)cc(C)c1Oc1ccnc(SCC(=O)Nc2ccc(F)cc2)n1` and `Cc1ccc(NC(=O)CSc2nccc(Oc3c(C)cc(C#N)cc3C)n2)cc1` cannot be ordered by EC50: > 306 µM for the first, > 309 µM for the second.

`CC(C)Nc1cccnc1N1CCN(C(=O)c2cc3cc(NS(C)(=O)=O)ccc3[nH]2)CC1` [DELAVIRDINE] and `Cc1cc(C#N)cc(C)c1Oc1ccnc(SCC(=O)Nc2ccc(S(N)(=O)=O)cc2)n1` cannot be ordered by EC50: > 44 µM for the first, > 266 µM for the second.

With `Cc1cc(C#N)cc(C)c1Oc1ccnc(SCC(=O)Nc2ccc(Cl)c(Cl)c2)n1` the EC50 was > 89 µM.

Biological target: Human immunodeficiency virus type 1 reverse transcriptase (Human immunodeficiency virus 1, UniProt Q72547)
Test: Inhibition of HIV1 recombinant wild type reverse transcriptase p66/p51 assessed as reduction in biotin deoxyuridine triphosphate (biotin-dUTP) incorporation using poly(rA)/oligo (dT)16 template and primer by spectrofluorometry
Details: not given

First: Cc1cc(C#N)cc(C)c1Oc1ccnc(SCC(=O)Nc2ccccc2Cl)n1
Second: Cc1cc(C#N)cc(C)c1Oc1ccnc(SCC(=O)Nc2ccccc2[N+](=O)[O-])n1
The IC50 of the first is 2.5-fold lower: 0.473 µM for the first, 1.17 µM for the second. The first is the more potent here.

With `Cc1cc(S(N)(=O)=O)ccc1NC(=O)CSc1nccc(Oc2c(C)cc(C#N)cc2C)n1` the IC50 was 2.77 µM.
